The values that follow come from ChEMBL document CHEMBL1140801, “Potency and selectivity of P2/P3-modified inhibitors of cysteine proteases from trypanosomes” (Bioorg Med Chem Lett, 2008).

Some results are limits rather than exact numbers.

A short description of data set [1]: (§1) Inhibition of Trypanosoma brucei rhodesain. Summed up:
(§2)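 Rhodesain at 2 nM was added to inhibitor dilutions (10 to 0.01 μM) containing 10 μM Z-Phe-Arg-AMC in buffer A. Progress curves were run for 300 s at room temperature. Linear k_obs versus [I] gave k_ass by linear regression. Hyperbolic dependence gave k_inact and K_i by nonlinear fit to a two-step irreversible mechanism.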

The test system of data set [2] is Trypanosoma brucei. The description is as §1. The procedure, abridged:
as §2

The target of data set [3] is Cruzipain (Trypanosoma cruzi) (UniProt P25779). Briefly: (§3) Inhibition of Trypanosoma cruzi cruzain. The procedure, abridged: (§4)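 Cruzain at 2 nM was added to inhibitor dilutions (10 to 0.01 μM) containing 10 μM Z-Phe-Arg-AMC in buffer A. Progress curves were run for 150 s at room temperature. k_ass came from linear regression when k_obs was linear in [I]. If saturating, k_inact and K_i came from nonlinear fitting to a two-step irreversible inhibition model.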
Sequence of Cruzipain (Trypanosoma cruzi) (P25779 123-467 limits assumed): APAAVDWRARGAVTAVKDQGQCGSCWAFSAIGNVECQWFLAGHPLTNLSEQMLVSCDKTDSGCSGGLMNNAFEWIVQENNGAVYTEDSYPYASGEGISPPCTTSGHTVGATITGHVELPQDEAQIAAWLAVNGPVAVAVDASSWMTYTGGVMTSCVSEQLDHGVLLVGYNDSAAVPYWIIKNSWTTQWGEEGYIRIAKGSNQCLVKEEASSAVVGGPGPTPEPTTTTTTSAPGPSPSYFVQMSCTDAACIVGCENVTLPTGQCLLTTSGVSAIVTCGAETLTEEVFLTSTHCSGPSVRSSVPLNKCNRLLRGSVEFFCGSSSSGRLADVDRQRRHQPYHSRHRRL

The target in a further data set is Cruzipain (Trypanosoma cruzi, UniProt P25779). The description is as §3. The procedure, abridged:
as §4

In data set [4] the test system is Trypanosoma brucei. Briefly: Ratio of Kinact to Ki of Trypanosoma brucei cathepsin B. The procedure, abridged:
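TbCatB at 40 nM was added to inhibitor dilutions (10–0.1 μM) containing 10 μM Z-Phe-Arg-AMC in buffer A. Progress curves were run for 300 s at room temperature. For hyperbolic k_obs dependence, k_inact and K_i were fitted by nonlinear regression to a two-step irreversible inhibition equation, with an [S]/K_m correction.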

The subject of data set [5] is Trypanosoma brucei. The data set can be described thus: Ratio of Kinact to Ki of Trypanosoma brucei rhodesain. The procedure, abridged: as §2
Data set [6] has as its target Cruzipain (Trypanosoma cruzi) (UniProt P25779). Briefly: Ratio of Kinact to ki of Trypanosoma cruzi cruzain. Summed up:
as §4

The subject of another data set is J774. The data set can be described thus: Cytotoxicity against mouse J774 macrophage. The format is cell-based. The procedure, abridged: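 J774 macrophages infected with T. cruzi were treated with compound at 10 μM. Macrophage toxicity was scored yes/no alongside macrophage survival in days.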
Another data set relates to Trypanosoma cruzi. Briefly: Antiparasitic activity against Trypanosoma cruzi in J774 macrophage. The format is functional. Summed up:
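T. cruzi-infected J774 macrophages exposed to compound at 10 μM; read-out is how many days the macrophages survive, with macrophage toxicity also scored. Untreated infected cultures serve as control.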

Sequence of Cruzipain (P25779 whole entry): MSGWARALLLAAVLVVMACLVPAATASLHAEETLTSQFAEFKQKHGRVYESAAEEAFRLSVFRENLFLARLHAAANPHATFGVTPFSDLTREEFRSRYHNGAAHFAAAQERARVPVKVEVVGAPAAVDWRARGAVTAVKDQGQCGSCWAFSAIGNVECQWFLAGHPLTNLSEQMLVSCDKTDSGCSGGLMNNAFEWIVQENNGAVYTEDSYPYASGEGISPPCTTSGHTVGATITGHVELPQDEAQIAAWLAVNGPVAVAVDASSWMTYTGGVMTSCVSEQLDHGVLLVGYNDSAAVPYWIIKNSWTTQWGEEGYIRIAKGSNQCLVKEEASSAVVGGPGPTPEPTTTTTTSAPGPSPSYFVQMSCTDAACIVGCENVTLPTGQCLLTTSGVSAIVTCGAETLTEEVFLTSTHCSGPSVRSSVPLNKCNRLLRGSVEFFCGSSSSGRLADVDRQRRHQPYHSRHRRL

In the case of `O=C(N[C@@H](Cc1cccc(C(F)(F)F)c1)C(=O)N[C@H](/C=C/S(=O)(=O)c1ccccc1)CCc1ccccc1)c1ccccn1`, the inhibition constant Ki in data set [1] was 280 nM; on Cruzipain, 150 nM. The Kinact in the data set with Trypanosoma brucei [2] amounted to 0.0017 s⁻¹; in data set [3] it was 0.00047 s⁻¹. Further, the Ka in the data set with Trypanosoma brucei [4] was 500 M⁻¹ s⁻¹. The results for the Ratio (in the data set with Trypanosoma brucei [5]; in data set [6]) were 6000 M⁻¹ s⁻¹ and 3100 M⁻¹ s⁻¹, respectively.

For the molecule `Cc1cccc(C[C@H](NC(=O)c2ccccn2)C(=O)N[C@H](/C=C/S(=O)(=O)c2ccccc2)CCc2ccccc2)c1`, the Ki in data set [1] came to 230 nM; on Cruzipain, 280 nM. The Kinact in the data set on Trypanosoma brucei [2] came out at 0.04 s⁻¹; in data set [3], 0.01 s⁻¹. Further, the Ka with Trypanosoma brucei [4] amounted to 100 M⁻¹ s⁻¹. Besides, the values for the Ratio (with Trypanosoma brucei [5]; in data set [6]) were 173000 M⁻¹ s⁻¹ and 36000 M⁻¹ s⁻¹, respectively.

In turn, `Cc1ccc(C[C@H](NC(=O)N2CCN(C)CC2)C(=O)N[C@H](/C=C/S(=O)(=O)c2ccccc2)CCc2ccccc2)cc1` showed a Ki in [1] of 120 nM. The molecule also showed a Kinact in the data set on Trypanosoma brucei [2] of 0.11 s⁻¹. Further, the Ratio in the data set with Trypanosoma brucei [4] was determined as 10000 M⁻¹ s⁻¹; with Trypanosoma brucei [5], 852000 M⁻¹ s⁻¹. For the same molecule, the Ka in data set [6] came to 440000 M⁻¹ s⁻¹.

On to `CN1CCN(C(=O)N[C@@H](Cc2cccnc2)C(=O)N[C@H](/C=C/S(=O)(=O)c2ccccc2)CCc2ccccc2)CC1`, for which, in data set [3], the Kinact worked out at 0.16 s⁻¹. Further, the affinity at Cruzipain, expressed as Ki, was 3600 nM. Further, the figures for the Ka in the data set with Trypanosoma brucei [4] and in the data set with Trypanosoma brucei [5] were 800 M⁻¹ s⁻¹ and 55000 M⁻¹ s⁻¹, respectively. The Ratio in data set [6] came out at 45000 M⁻¹ s⁻¹.

Take `Cc1ccc(C[C@H](NC(=O)c2ccc3c(c2)OCCO3)C(=O)N[C@H](/C=C/S(=O)(=O)c2ccccc2)CCc2ccccc2)cc1`: the results for the Ki (in data set [1]; on Cruzipain) were 20 nM and 19 nM, respectively. The results for the Kinact (in the data set on Trypanosoma brucei [2]; in data set [3]) were 0.031 s⁻¹ and 0.006 s⁻¹, respectively. The Ka in the data set on Trypanosoma brucei [4] is 600 M⁻¹ s⁻¹. Also, the Ratio in the data set on Trypanosoma brucei [5] came out at 1.57e+06 M⁻¹ s⁻¹; in data set [6], 311000 M⁻¹ s⁻¹.

As to `CN1CCN(C(=O)N[C@@H](Cc2ccccc2)C(=O)N[C@H](/C=C/S(=O)(=O)c2ccccc2)CCc2ccccc2)CC1` [K-777], the Ki in data set [1] is 270 nM. Also, in the data set with J774, the Activity entry was “Non-toxic”. For the same molecule, the Ka in the data set with Trypanosoma brucei [4] amounted to 1000 M⁻¹ s⁻¹. In addition, the Survival in the data set on Trypanosoma cruzi amounted to 42 days.

Consider `O=C(N[C@@H](Cc1ccccc1)C(=O)N[C@H](/C=C/S(=O)(=O)c1ccccc1)CCc1ccccc1)c1ccccn1`, for which the Ki in data set [1] stood at 910 nM; on Cruzipain it was 250 nM. Besides, the Kinact was 0.14 s⁻¹ in the data set on Trypanosoma brucei [2] and 0.03 s⁻¹ in data set [3]. The Activity entry in the data set on J774 is recorded as “Non-toxic”. For the same molecule, the Ka in the data set with Trypanosoma brucei [4] amounted to 70 M⁻¹ s⁻¹. Moreover, the Ratio in the data set on Trypanosoma brucei [5] stood at 150000 M⁻¹ s⁻¹; in data set [6], 120000 M⁻¹ s⁻¹. In addition, the Survival in the data set with Trypanosoma cruzi worked out at 42 days.

With `Cc1ccc(C[C@H](NC(=O)c2cc(F)cc(F)c2)C(=O)N[C@H](/C=C/S(=O)(=O)c2ccccc2)CCc2ccccc2)cc1`, the figures for the Ki (in data set [1]; at Cruzipain) were 30 nM and 350 nM, respectively. For the same molecule, the Kinact with Trypanosoma brucei [2] turned out to be 0.011 s⁻¹; in data set [3], 0.012 s⁻¹. Also, the Ratio with Trypanosoma brucei [5] is 366000 M⁻¹ s⁻¹; in data set [6] it was 34000 M⁻¹ s⁻¹.

For `O=C(N[C@@H](Cc1ccccc1)C(=O)N[C@H](/C=C/S(=O)(=O)c1ccccc1)CCc1ccccc1)c1cc(F)cc(F)c1`, the inhibitory constant (Ki) came to 66 nM in [1] and 980 nM at Cruzipain. Moreover, the results for the Kinact (in the data set on Trypanosoma brucei [2]; in [3]) were 0.021 s⁻¹ and 0.31 s⁻¹, respectively. The Activity entry in the data set on J774 is given as “Toxic”. The Ratio in the data set on Trypanosoma brucei [5] turned out to be 317000 M⁻¹ s⁻¹; in data set [6] it was 31000 M⁻¹ s⁻¹. The molecule also came in with a Survival with Trypanosoma cruzi of 12 days.

Take `Cc1cccc(C[C@H](NC(=O)N2CCN(C)CC2)C(=O)N[C@H](/C=C/S(=O)(=O)c2ccccc2)CCc2ccccc2)c1`: the inhibition constant Ki in data set [1] was found to be 170 nM; at Cruzipain it was 3300 nM. The Kinact with Trypanosoma brucei [2] was 0.088 s⁻¹; in [3], 0.86 s⁻¹. Besides, the Activity result in the data set on J774 is “Non-toxic”. The Ratio with Trypanosoma brucei [4] was 19000 M⁻¹ s⁻¹; in the data set on Trypanosoma brucei [5] it was 517000 M⁻¹ s⁻¹; in data set [6], 257000 M⁻¹ s⁻¹. In the data set on Trypanosoma cruzi, this molecule gave a Survival of 42 days.

For `Cc1cccc(C[C@H](NC(=O)c2ccc(C(F)(F)F)cc2)C(=O)N[C@H](/C=C/S(=O)(=O)c2ccccc2)CCc2ccccc2)c1`, the results for the Ki (in data set [1]; at Cruzipain) were 43 nM and 92 nM, respectively. In addition, the results for the Kinact (in the data set on Trypanosoma brucei [2]; in data set [3]) were 0.005 s⁻¹ and 0.0035 s⁻¹, respectively. In addition, in the data set on J774, the Activity result is given as “Toxic”. Further, the Ratio worked out at 116000 M⁻¹ s⁻¹ in the data set with Trypanosoma brucei [5] and 38000 M⁻¹ s⁻¹ in data set [6]. The Survival in the data set with Trypanosoma cruzi was determined as 8 days.

As to `O=C(N[C@@H](Cc1ccccc1)C(=O)N[C@H](/C=C/S(=O)(=O)c1ccccc1)CCc1ccccc1)c1ccc2c(c1)OCCO2`, the Ki in data set [1] was 85 nM; at Cruzipain, 80 nM. Besides, the Kinact in the data set with Trypanosoma brucei [2] worked out at 0.019 s⁻¹; in data set [3], 0.0056 s⁻¹. In the data set with Trypanosoma brucei [4], the Ka is 540 M⁻¹ s⁻¹. Further, the Ratio was 223000 M⁻¹ s⁻¹ with Trypanosoma brucei [5] and 70000 M⁻¹ s⁻¹ in data set [6].

In turn, `O=C(N[C@@H](Cc1cccc(C(F)(F)F)c1)C(=O)N[C@H](/C=C/S(=O)(=O)c1ccccc1)CCc1ccccc1)c1cc(F)cc(F)c1` displayed a Ki in data set [1] of 33 nM. For the same molecule, the Kinact in the data set on Trypanosoma brucei [2] is 0.0017 s⁻¹. The Activity entry with J774 was “Non-toxic”. Further, the Ratio with Trypanosoma brucei [5] was 52000 M⁻¹ s⁻¹. In the data set on Trypanosoma cruzi, the Survival turned out to be 23 days.

With `Cc1cccc(C[C@H](NC(=O)c2cc(F)cc(F)c2)C(=O)N[C@H](/C=C/S(=O)(=O)c2ccccc2)CCc2ccccc2)c1`, the Kinact stood at 0.023 s⁻¹ with Trypanosoma brucei [2] and 0.0052 s⁻¹ in data set [3]. Further, the Activity result in the data set on J774 is reported as “Toxic”. At Cruzipain, this molecule gave an inhibitory constant (Ki) of 50 nM. In addition, the values for the Ratio (in the data set on Trypanosoma brucei [4]; in the data set with Trypanosoma brucei [5]; in data set [6]) were 16000 M⁻¹ s⁻¹, 456000 M⁻¹ s⁻¹ and 105000 M⁻¹ s⁻¹, respectively. This molecule also came in with a Survival in the data set on Trypanosoma cruzi of 12 days.

In the case of `Cc1ccc(C[C@H](NC(=O)c2ccc(C(F)(F)F)cc2)C(=O)N[C@H](/C=C/S(=O)(=O)c2ccccc2)CCc2ccccc2)cc1`, the Ki came to 33 nM in [1] and 45 nM at Cruzipain. Moreover, the Kinact in the data set on Trypanosoma brucei [2] worked out at 0.014 s⁻¹; in data set [3], 0.0049 s⁻¹. In addition, the values for the Ratio (in the data set on Trypanosoma brucei [5]; in data set [6]) were 420000 M⁻¹ s⁻¹ and 109000 M⁻¹ s⁻¹, respectively.

Consider `CN1CCN(C(=O)N[C@@H](Cc2cccc(C(F)(F)F)c2)C(=O)N[C@H](/C=C/S(=O)(=O)c2ccccc2)CCc2ccccc2)CC1`, for which, in the data set with J774, the Activity entry was “Toxic”. In data set [3], the Kinact amounted to 0.009 s⁻¹. Moreover, on Cruzipain, the Ki came to 170 nM. Further, the Ka in the data set on Trypanosoma brucei [4] was determined as 400 M⁻¹ s⁻¹; with Trypanosoma brucei [5], 81000 M⁻¹ s⁻¹. The same molecule came in with a Survival in the data set with Trypanosoma cruzi of 42 days. Moreover, the Ratio in data set [6] came out at 53000 M⁻¹ s⁻¹.

On to `Cc1cccc(C[C@H](NC(=O)c2ccc3c(c2)OCCO3)C(=O)N[C@H](/C=C/S(=O)(=O)c2ccccc2)CCc2ccccc2)c1`, for which the Ki was found to be 37 nM in data set [1] and 71 nM at Cruzipain. The Kinact in the data set with Trypanosoma brucei [2] is 0.0093 s⁻¹; in [3], 0.001 s⁻¹. For the same molecule, in the data set with Trypanosoma brucei [4], the Ka is 650 M⁻¹ s⁻¹. For the same molecule, the values for the Ratio (with Trypanosoma brucei [5]; in [6]) were 252000 M⁻¹ s⁻¹ and 14000 M⁻¹ s⁻¹, respectively.

On to `Cc1ccc(C[C@H](NC(=O)c2ccccn2)C(=O)N[C@H](/C=C/S(=O)(=O)c2ccccc2)CCc2ccccc2)cc1`, for which the inhibition constant Ki in data set [1] stood at 880 nM; at Cruzipain it was 1700 nM. Also, the values for the Kinact (in the data set with Trypanosoma brucei [2]; in data set [3]) were 0.29 s⁻¹ and 0.027 s⁻¹, respectively. Also, the Ka with Trypanosoma brucei [4] was 60 M⁻¹ s⁻¹. Besides, the Ratio in the data set with Trypanosoma brucei [5] amounted to 327000 M⁻¹ s⁻¹; in data set [6] it was 16000 M⁻¹ s⁻¹.

Regarding `O=C(N[C@@H](Cc1ccccc1)C(=O)N[C@H](/C=C/S(=O)(=O)c1ccccc1)CCc1ccccc1)c1ccc(C(F)(F)F)cc1`, the results for the Ki (in [1]; at Cruzipain) were 87 nM and 97 nM, respectively. Further, the Kinact turned out to be 0.009 s⁻¹ in the data set on Trypanosoma brucei [2] and 0.0097 s⁻¹ in data set [3]. The Activity entry in the data set on J774 is “Non-toxic”. For the same molecule, in the data set on Trypanosoma brucei [4], the Ka is below 5 M⁻¹ s⁻¹. The Ratio with Trypanosoma brucei [5] turned out to be 104000 M⁻¹ s⁻¹; in data set [6], 100000 M⁻¹ s⁻¹. In the data set with Trypanosoma cruzi, the Survival stood at 8 days.
